ChEMBL document CHEMBL1914395, “Design, synthesis, and biological evaluation of callophycin A and analogues as potential chemopreventive and anticancer agents” (Bioorg Med Chem, 2011)

Biological target: T1, Aromatase (Homo sapiens, UniProt P11511)
T1 sequence (P11511 whole entry): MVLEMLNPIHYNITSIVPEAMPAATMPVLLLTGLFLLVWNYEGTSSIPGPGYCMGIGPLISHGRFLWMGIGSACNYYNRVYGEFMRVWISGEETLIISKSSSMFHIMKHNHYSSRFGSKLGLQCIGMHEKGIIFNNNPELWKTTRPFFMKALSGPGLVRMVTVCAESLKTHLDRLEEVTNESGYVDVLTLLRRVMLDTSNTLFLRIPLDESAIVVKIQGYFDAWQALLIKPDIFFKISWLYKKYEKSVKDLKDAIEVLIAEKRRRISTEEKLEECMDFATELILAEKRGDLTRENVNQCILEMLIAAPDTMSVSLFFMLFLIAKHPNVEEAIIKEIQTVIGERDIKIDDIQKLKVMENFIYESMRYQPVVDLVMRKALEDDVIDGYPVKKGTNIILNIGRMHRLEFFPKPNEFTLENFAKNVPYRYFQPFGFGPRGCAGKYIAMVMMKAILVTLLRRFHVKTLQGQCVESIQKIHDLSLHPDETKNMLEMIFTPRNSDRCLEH
Assay: Inhibition of aromatase after 10 mins preincubation by plate reader relative to control
Settings: not given

SMILES	IC50 [µM]
COC(=O)[C@H]1Cc2c([nH]c3ccccc23)CN1S(C)(=O)=O	68.1
C=CCOC(=O)N1Cc2[nH]c3ccccc3c2C[C@H]1C(=O)OC	44.8
COC(=O)[C@@H]1Cc2c([nH]c3ccccc23)CN1C(=O)NC(C)C	47.3
COC(=O)[C@@H]1Cc2c([nH]c3ccccc23)CN1CC1CC1	58.6

Biological target: NAD(P)H dehydrogenase [quinone] 1 (Mus musculus) (UniProt Q64669)
Assay: Induction of quinone reductase 1 activity in mouse Hepa-1c1c7 cells at 50 uM by MTT assay relative to untreated control
Assay type: cell-based
Settings: not given
Method in brief: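 Hepa 1c1c7 murine hepatoma cells treated with compound at 50 μM. QR1 measured by NADPH-dependent, menadiol-mediated reduction of MTT to formazan. Protein measured by crystal violet staining of identical plates. Specific activity is nmol formazan per mg protein per min. Induction ratio is treated versus DMSO-treated control.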

NAD(P)H dehydrogenase [quinone] 1 (Mus musculus), sequence (Q64669 whole entry): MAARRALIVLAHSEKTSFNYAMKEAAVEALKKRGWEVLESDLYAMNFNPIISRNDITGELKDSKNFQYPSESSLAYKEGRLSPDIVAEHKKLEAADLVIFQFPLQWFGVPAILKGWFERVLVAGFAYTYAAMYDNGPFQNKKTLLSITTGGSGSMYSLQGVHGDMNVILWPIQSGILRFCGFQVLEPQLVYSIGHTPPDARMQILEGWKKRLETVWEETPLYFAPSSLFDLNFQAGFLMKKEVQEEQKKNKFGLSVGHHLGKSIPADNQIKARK

SMILES	Ratio
COC(=O)[C@H]1Cc2c([nH]c3ccccc23)CN1S(C)(=O)=O	1.6
C=CCOC(=O)N1Cc2[nH]c3ccccc3c2C[C@H]1C(=O)OC	1.9
COC(=O)[C@@H]1Cc2c([nH]c3ccccc23)CN1C(=O)NC(C)C	2.9
COC(=O)[C@@H]1Cc2c([nH]c3ccccc23)CN1CC1CC1	2.2

Test system: HEK293
Assay: Inhibition of TNF-alpha-induced NFkappaB activation in human HEK293 cells at 50 uM after 6 hrs by luciferase assay relative to control
Assay type: cell-based
Settings: not given
Method in brief: (§1)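 Cells incubated 6 h with TNFα plus test compound, then luciferase activity measured. Results expressed as percent of TNFα-treated control. Screening concentration 50 μM.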

SMILES	inhibition [%]
COC(=O)[C@H]1Cc2c([nH]c3ccccc23)CN1S(C)(=O)=O	42.2
C=CCOC(=O)N1Cc2[nH]c3ccccc3c2C[C@H]1C(=O)OC	33.3
COC(=O)[C@@H]1Cc2c([nH]c3ccccc23)CN1C(=O)NC(C)C	69
COC(=O)[C@@H]1Cc2c([nH]c3ccccc23)CN1CC1CC1	54.1

Biological target: NAD(P)H dehydrogenase [quinone] 1 (Mus musculus) (UniProt Q64669)
Assay: Induction of quinone reductase 1 in mouse Hepa 1c1c7 cells assessed as concentration of compound required to double enzyme activity by MTT assay
Assay type: cell-based
Settings: not given
Method in brief: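 Dose-response in Hepa 1c1c7 cells, run for substances with induction ratio >2 at 50 μM. QR1 activity measured as menadiol-mediated, NADPH-dependent MTT reduction to formazan, normalised to crystal violet protein content. CD is the concentration that doubles specific activity relative to DMSO control.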

SMILES	CD [µM]
COC(=O)[C@@H]1Cc2c([nH]c3ccccc23)CN1C(=O)NC(C)C	6.4
COC(=O)[C@@H]1Cc2c([nH]c3ccccc23)CN1CC1CC1	34

Biological target: T2, Nitric oxide synthase, inducible (Mus musculus) (UniProt P29477)
T2 sequence (whole entry): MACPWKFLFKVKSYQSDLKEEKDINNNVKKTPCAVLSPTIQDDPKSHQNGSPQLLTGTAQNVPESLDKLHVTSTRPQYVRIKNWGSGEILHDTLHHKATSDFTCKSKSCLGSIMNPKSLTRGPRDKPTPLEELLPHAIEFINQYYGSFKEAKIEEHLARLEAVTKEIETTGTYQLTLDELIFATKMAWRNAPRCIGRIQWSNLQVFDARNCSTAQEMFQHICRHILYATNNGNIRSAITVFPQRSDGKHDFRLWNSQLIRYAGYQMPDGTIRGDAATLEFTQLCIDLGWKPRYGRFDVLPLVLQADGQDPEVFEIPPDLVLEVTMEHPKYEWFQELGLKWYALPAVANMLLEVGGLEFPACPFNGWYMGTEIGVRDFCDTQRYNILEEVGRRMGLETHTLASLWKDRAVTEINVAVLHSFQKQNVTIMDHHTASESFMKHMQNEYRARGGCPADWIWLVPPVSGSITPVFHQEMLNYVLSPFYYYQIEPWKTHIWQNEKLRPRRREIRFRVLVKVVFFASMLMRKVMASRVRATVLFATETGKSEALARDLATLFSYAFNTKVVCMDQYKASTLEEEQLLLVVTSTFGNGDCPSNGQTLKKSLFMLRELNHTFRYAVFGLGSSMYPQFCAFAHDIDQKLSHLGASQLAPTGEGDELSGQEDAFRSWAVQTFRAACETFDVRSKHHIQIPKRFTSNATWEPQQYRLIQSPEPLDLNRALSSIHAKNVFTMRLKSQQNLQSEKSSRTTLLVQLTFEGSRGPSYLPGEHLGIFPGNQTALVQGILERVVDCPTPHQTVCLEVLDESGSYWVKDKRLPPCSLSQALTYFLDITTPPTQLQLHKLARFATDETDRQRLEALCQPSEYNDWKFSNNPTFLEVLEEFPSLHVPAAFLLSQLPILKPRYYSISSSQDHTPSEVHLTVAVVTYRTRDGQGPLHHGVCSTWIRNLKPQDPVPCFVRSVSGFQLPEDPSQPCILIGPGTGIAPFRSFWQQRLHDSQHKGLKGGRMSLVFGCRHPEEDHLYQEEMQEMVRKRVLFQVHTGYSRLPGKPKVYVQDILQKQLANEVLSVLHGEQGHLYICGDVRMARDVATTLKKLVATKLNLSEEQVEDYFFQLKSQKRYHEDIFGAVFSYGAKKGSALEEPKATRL
Assay: Inhibition of iNOS-mediated nitric oxide production in LPS-stimulated mouse RAW 264.7 cells at 50 uM pretreated 15 mins before LPS challenge measured after 20 hrs relative to control
Assay type: cell-based
Settings: not given
Method in brief: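 RAW 264.7 cells cultured 24 h at 37°C, then given serially diluted compounds for 15 min before LPS (1 μg/mL) for 20 h. Nitrite in the medium measured with Griess reagent at 540 nm against a sodium nitrite standard curve. Cytotoxicity checked by SRB under the same conditions.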

SMILES	inhibition [%]
COC(=O)[C@H]1Cc2c([nH]c3ccccc23)CN1S(C)(=O)=O	12.9
C=CCOC(=O)N1Cc2[nH]c3ccccc3c2C[C@H]1C(=O)OC	8.5
COC(=O)[C@@H]1Cc2c([nH]c3ccccc23)CN1C(=O)NC(C)C	37.8
COC(=O)[C@@H]1Cc2c([nH]c3ccccc23)CN1CC1CC1	23.5

Biological target: NAD(P)H dehydrogenase [quinone] 1 (Mus musculus) (UniProt Q64669)
Assay: Induction of quinone reductase 1 activity in mouse Hepa-1c1c7 cells assessed as cell survival at 50 uM by MTT assay relative to control
Assay type: cell-based
Settings: not given

SMILES	Survival [%]
COC(=O)[C@H]1Cc2c([nH]c3ccccc23)CN1S(C)(=O)=O	86.3
C=CCOC(=O)N1Cc2[nH]c3ccccc3c2C[C@H]1C(=O)OC	83.4
COC(=O)[C@@H]1Cc2c([nH]c3ccccc23)CN1C(=O)NC(C)C	61.2
COC(=O)[C@@H]1Cc2c([nH]c3ccccc23)CN1CC1CC1	68.6

Test system: not listed separately
Assay: Inhibition of TNF-alpha-induced NFkappaB activation in human HEK293 cells after 6 hrs by luciferase assay
Assay type: cell-based
Settings: HEK293, 6 h
Method in brief: as §1

SMILES	IC50 [µM]
COC(=O)[C@@H]1Cc2c([nH]c3ccccc23)CN1C(=O)NC(C)C	26.5

Test system: HEK293
Assay: Inhibition of TNF-alpha-induced NFkappaB activation in human HEK293 cells assessed as cell survival at 50 uM after 6 hrs by luciferase assay relative to control
Assay type: cell-based
Settings: not given

SMILES	Survival [%]
COC(=O)[C@H]1Cc2c([nH]c3ccccc23)CN1S(C)(=O)=O	158
C=CCOC(=O)N1Cc2[nH]c3ccccc3c2C[C@H]1C(=O)OC	191
COC(=O)[C@@H]1Cc2c([nH]c3ccccc23)CN1C(=O)NC(C)C	117
COC(=O)[C@@H]1Cc2c([nH]c3ccccc23)CN1CC1CC1	152

Biological target: T2, Nitric oxide synthase, inducible (Mus musculus)
Assay: Inhibition of iNOS-mediated nitric oxide production in LPS-stimulated mouse RAW 264.7 cells assessed as cell survival at 50 uM pretreated 15 mins before LPS challenge measured after 20 hrs relative to control
Assay type: cell-based
Settings: not given
Method in brief: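 RAW 264.7 cells were incubated at 37°C, 5% CO2 for 24 h. They were then exposed to compound for 15 min before LPS (1 μg/mL) was added for 20 h. Cytotoxicity was measured by SRB staining under the same conditions. Survival is expressed as % relative to vehicle-treated controls at 50 μM.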

SMILES	Survival [%]
COC(=O)[C@H]1Cc2c([nH]c3ccccc23)CN1S(C)(=O)=O	79.9
C=CCOC(=O)N1Cc2[nH]c3ccccc3c2C[C@H]1C(=O)OC	94.2
COC(=O)[C@@H]1Cc2c([nH]c3ccccc23)CN1C(=O)NC(C)C	94.3
COC(=O)[C@@H]1Cc2c([nH]c3ccccc23)CN1CC1CC1	99.8

Biological target: T1, Aromatase
Assay: Inhibition of aromatase at 50 uM after 10 mins preincubation by plate reader relative to control
Settings: not given
Method in brief: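 CYP19 enzyme. Compound pre-incubated 10 min with an NADPH-regenerating system (NADP+, glucose 6-phosphate, G6PDH, MgCl2, albumin) in 50 mM potassium phosphate pH 7.4. Enzyme and 0.4 μM dibenzylfluorescein substrate then added, 30 min at 37 °C. Quenched with 2 N NaOH and incubated a further 2 h at 37 °C. Fluorescence read at ex 485/em 530 nm. Compound tested at 50 μM.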

SMILES	inhibition at 50 µM [%]
COC(=O)[C@H]1Cc2c([nH]c3ccccc23)CN1S(C)(=O)=O	40.2
C=CCOC(=O)N1Cc2[nH]c3ccccc3c2C[C@H]1C(=O)OC	54.6
COC(=O)[C@@H]1Cc2c([nH]c3ccccc23)CN1C(=O)NC(C)C	54
COC(=O)[C@@H]1Cc2c([nH]c3ccccc23)CN1CC1CC1	47.7

Test system: MCF7
Assay: Antiproliferative activity against human MCF7 cells assessed as survival at 50 uM after 72 hrs by SRB assay relative to control
Assay type: functional
Settings: MCF7, 72 h, read-out: Survival
Method in brief: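 MCF7 cells (1 × 10^4 per well) were plated onto compound and kept at 37°C, 5% CO2 for 72 h. Cells were fixed in 10% TCA for 30 min and stained with 0.4% SRB in 1% acetic acid for 30 min. Bound dye was dissolved in 10 mM Tris (pH 10.0) and read at 515 nm. Survival is given as % of DMSO-treated controls, screened at 50 μM.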

SMILES	viability at 50 µM [%]
COC(=O)[C@H]1Cc2c([nH]c3ccccc23)CN1S(C)(=O)=O	90.9
C=CCOC(=O)N1Cc2[nH]c3ccccc3c2C[C@H]1C(=O)OC	70.4
COC(=O)[C@@H]1Cc2c([nH]c3ccccc23)CN1C(=O)NC(C)C	71
COC(=O)[C@@H]1Cc2c([nH]c3ccccc23)CN1CC1CC1	85.6
